ChEMBL document CHEMBL1165950, “Design and synthesis of new potent anticancer pyrazoles with high FLT3 kinase inhibitory selectivity” (Bioorg Med Chem, 2010)

Assays:
Assay type in all cases: functional
[1] = tested on: KM12; experiment: Cytotoxicity against human KM12 cells assessed as cell growth at 10 uM; details: read-out: Activity
Procedure, shortened: (§1)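 NCI-60 screen: cells grown in RPMI 1640 with 5% FBS and 2 mM L-glutamine, plated at 5000–40,000 cells/well according to doubling time, and preincubated 24 h at 37 °C, 5% CO2. The single 10 µM dose (DMSO stock) was added, then incubated 48 h. Cells were TCA-fixed and stained with 0.4% SRB, read at 515 nm, and growth % calculated against time-zero and control plates.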

[2] = tested on: HCC 2998; experiment: Growth inhibition of human HCC2998 cells after 48 hrs by sulforhodamine B assay; details: HCC 2998, 48 h
Procedure, shortened: (§2)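 NCI 60-cell screen, five-dose mode. Cells grown in RPMI 1640 with 5% FBS and 2 mM L-glutamine and plated at 5000-40,000 cells/well according to doubling time. After 24 h preincubation, a Tz plate was TCA-fixed. Five concentrations (10-fold or 1/2 log dilutions) were applied for 48 h at 37 °C. SRB staining read at 515 nm. IC50 taken from [(Ti-Tz)/(C-Tz)]×100 = 50.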

[3] = tested on: DU-145; experiment: Cytotoxicity against human DU145 cells assessed as cell growth at 0.01 uM after 48 hrs by sulforhodamine B assay; details: DU-145, 48 h, read-out: Activity
[4] = tested on: MCF7; experiment: Cytotoxicity against human MCF7 cells assessed as cell growth at 0.001 uM after 48 hrs by sulforhodamine B assay; details: MCF7, 48 h, read-out: Activity
[5] = tested on: NCI-H226; experiment: Growth inhibition of human NCI-H226 cells after 48 hrs by sulforhodamine B assay; details: NCI-H226, 48 h; procedure, shortened: as §2
[6] = tested on: ACHN; experiment: Cytotoxicity against human ACHN cells assessed as cell growth at 0.01 uM after 48 hrs by sulforhodamine B assay; details: read-out: Activity
[7] = tested on: HOP-92; experiment: Cytotoxicity against human HOP92 cells assessed as cell growth at 10 uM; details: read-out: Activity
Procedure, shortened: (§3)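 Single-dose NCI-60 screen at 10 µM. Cells were grown in RPMI 1640 with 5% FBS and 2 mM L-glutamine, then treated for 48 h at 37 °C. Protein was measured by SRB staining with absorbance at 515 nm. Percentage growth was recorded, and inhibition percentage was calculated as 100 minus growth percentage.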

[8] = tested on: RXF 393; experiment: Cytotoxicity against human RXF393 cells assessed as cell growth at 0.001 uM after 48 hrs by sulforhodamine B assay; details: RXF 393, 48 h, read-out: Activity
[9] = tested on: SR; experiment: Cytotoxicity against human SR cells assessed as cell growth at 100 nM after 48 hrs by sulforhodamine B assay; details: read-out: Activity
[10] = tested on: SR; experiment: Cytotoxicity against human SR cells assessed as cell growth at 1 uM after 48 hrs by sulforhodamine B assay; details: read-out: Activity
[11] = tested on: HCC 2998; experiment: Cytotoxicity against human HCC2998 cells assessed as cell growth at 10 uM after 48 hrs by sulforhodamine B assay; details: HCC 2998, 48 h, read-out: Activity
[12] = tested on: SN12C; experiment: Cytotoxicity against human SN12C cells assessed as cell growth at 100 nM after 48 hrs by sulforhodamine B assay; details: read-out: Activity
[13] = tested on: MDA-MB-435; experiment: Cytotoxicity against human MDA-MB-435 cells assessed as cell growth at 0.01 uM after 48 hrs by sulforhodamine B assay; details: MDA-MB-435, 48 h, read-out: Activity
[14] = tested on: CAKI-1; experiment: Cytotoxicity against human Caki1 cells assessed as cell growth at 1 uM after 48 hrs by sulforhodamine B assay; details: CAKI-1, 48 h, read-out: Activity
[15] = tested on: HCC 2998; experiment: Cytotoxicity against human HCC2998 cells assessed as cell growth at 100 nM after 48 hrs by sulforhodamine B assay; details: HCC 2998, 48 h, read-out: Activity
[16] = tested on: NCI-H226; experiment: Cytotoxicity against human NCI-H226 cells assessed as cell growth at 100 nM after 48 hrs by sulforhodamine B assay; details: NCI-H226, 48 h, read-out: Activity
[17] = tested on: SK-MEL-2; experiment: Cytotoxicity against human SK-MEL-2 cells assessed as cell growth at 1 uM after 48 hrs by sulforhodamine B assay; details: SK-MEL-2, 48 h, read-out: Activity
[18] = tested on: T47D; experiment: Cytotoxicity against human T47D cells assessed as cell growth at 1 uM after 48 hrs by sulforhodamine B assay; details: read-out: Activity
[19] = tested on: HCT-116; experiment: Cytotoxicity against human HCT116 cells assessed as cell growth at 100 nM after 48 hrs by sulforhodamine B assay; details: HCT-116, 48 h, read-out: Activity
[20] = tested on: SR; experiment: Cytotoxicity against human SR cells assessed as cell growth at 0.001 uM after 48 hrs by sulforhodamine B assay; details: read-out: Activity
[21] = Cytotoxicity against human […] cells assessed as cell growth at 10 uM after 48 hrs by sulforhodamine B assay; details: read-out: Activity
[22] = tested on: MCF7; experiment: Cytotoxicity against human MCF7 cells assessed as cell growth at 100 nM after 48 hrs by sulforhodamine B assay; details: MCF7, 48 h, read-out: Activity
[23] = tested on: SK-MEL-28; experiment: Cytotoxicity against human SK-MEL-28 cells assessed as cell growth at 0.001 uM after 48 hrs by sulforhodamine B assay; details: SK-MEL-28, 48 h, read-out: Activity
[24] = tested on: SF-295; experiment: Cytotoxicity against human SF295 cells assessed as cell growth at 10 uM after 48 hrs by sulforhodamine B assay; details: SF-295, 48 h, read-out: Activity
[25] = tested on: SK-MEL-28; experiment: Cytotoxicity against human SK-MEL-28 cells assessed as cell growth at 1 uM after 48 hrs by sulforhodamine B assay; details: SK-MEL-28, 48 h, read-out: Activity
[26] = tested on: OVCAR-8; experiment: Cytotoxicity against human OVCAR8 cells assessed as cell growth at 0.01 uM after 48 hrs by sulforhodamine B assay; details: OVCAR-8, 48 h, read-out: Activity
[27] = tested on: MCF7; experiment: Cytotoxicity against human MCF7 cells assessed as cell growth at 10 uM after 48 hrs by sulforhodamine B assay; details: MCF7, 48 h, read-out: Activity
[28] = tested on: SR; experiment: Cytotoxicity against human SR cells assessed as cell growth at 0.01 uM after 48 hrs by sulforhodamine B assay; details: read-out: Activity
[29] = tested on: SK-MEL-28; experiment: Growth inhibition of human SK-MEL-28 cells after 48 hrs by sulforhodamine B assay; details: SK-MEL-28, 48 h; procedure, shortened: as §2
[30] = tested on: RXF 393; experiment: Cytotoxicity against human RXF393 cells assessed as cell growth at 10 uM after 48 hrs by sulforhodamine B assay; details: RXF 393, 48 h, read-out: Activity
[31] = Cytotoxicity against human […] cells assessed as cell growth at 10 uM; details: read-out: Activity; procedure, shortened: as §1
[32] = tested on: NCI-H226; experiment: Cytotoxicity against human NCI-H226 cells assessed as cell growth at 10 uM after 48 hrs by sulforhodamine B assay; details: NCI-H226, 48 h, read-out: Activity
[33] = tested on: RXF 393; experiment: Cytotoxicity against human RXF393 cells assessed as cell growth at 100 nM after 48 hrs by sulforhodamine B assay; details: RXF 393, 48 h, read-out: Activity
[34] = tested on: CCRF-CEM; experiment: Cytotoxicity against human CCRF-CEM cells assessed as cell growth at 10 uM; details: read-out: Activity; procedure, shortened: as §3
[35] = tested on: RXF 393; experiment: Growth inhibition of human RXF393 cells after 48 hrs by sulforhodamine B assay; details: RXF 393, 48 h; procedure, shortened: as §2
[36] = read-out: LC50 (the source's name)

COc1cc(C)cc(-c2c(-c3ccnc(-c4ccc(C(C)=O)cc4)c3)cnn2CC#N)c1
growth at 10 µM [1]: 80.2% | GI50 [2]: 3.41 µM | TGI [2]: > 100 µM | CC50 [2, 36]: > 100 µM | growth at 0.01 µM [3]: 100% | growth at 0.001 µM [4]: 96% | GI50 [5]: 5.47 µM | TGI [5]: > 100 µM | CC50 [5, 36]: > 100 µM | growth at 0.01 µM [6]: 96% | growth at 10 µM [7]: 23.5% | growth at 0.001 µM [8]: 86% | growth at 0.1 µM [9]: 77% | growth at 1 µM [10]: 18% | growth at 10 µM [11]: 5% | growth at 0.1 µM [12]: 92% | growth at 0.01 µM [13]: 91% | growth at 1 µM [14]: 29% | growth at 0.1 µM [15]: 104% | growth at 0.1 µM [16]: 96% | growth at 1 µM [17]: 34% | growth at 1 µM [18]: -9% | growth at 0.1 µM [19]: 73% | growth at 0.001 µM [20]: 96% | growth at 10 µM [21]: -1% | growth at 0.1 µM [22]: 86% | growth at 0.001 µM [23]: 90% | growth at 10 µM [24]: 35% | growth at 1 µM [25]: 44% | growth at 0.01 µM [26]: 83% | growth at 10 µM [27]: 17% | growth at 0.01 µM [28]: 95% | GI50 [29]: 7.66 µM | TGI [29]: > 100 µM | CC50 [29, 36]: > 100 µM | growth at 10 µM [30]: -27% | growth at 10 µM [31]: 67.6% | growth at 10 µM [32]: 35% | growth at 0.1 µM [33]: 94% | growth at 10 µM [34]: 53.7% | GI50 [35]: 2.32 µM | LC50 (concentration killing 50% of the starting cells) [35]: > 100 µM | TGI [35]: 6.02 µM
